ChEMBL document CHEMBL5649170, “Sustained microglial depletion with CSF1R inhibitor impairs parenchymal plaque development in an Alzheimer's disease model” (Nat Commun, 2019)

Assays:
Mus musculus [1] = assay: Antialzheimer activity in 5XFAD mouse assessed as average plaque volume in somatosensory cortex at 75 ppm administered as rodent chow starting from 1.5 months and measured after 5 months by immunolabeling based confocal microscopic analysis (reference value: 871.142 to 1628.317 microm3); assay type: functional; settings: route po, time 3.5 months, 2555 h
In short: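 5xFAD mice fed PLX3397 at 75 ppm in AIN-76A chow from 1.5 to 5 months of age; retrosplenial and somatosensory cortex sections stained with Thio-S and immunolabeled for IBA1; confocal imaging, IBA1+ cells and plaques quantified per region; two-tailed independent t-test, n = 4–5 per group, mean ± SEM.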

[2] = biological target: T1, Macrophage colony-stimulating factor 1 receptor (Mus musculus) (UniProt P09581); assay: In vivo inhibition of CSF1R in wildtype mouse assessed as microglial numbers by measuring number of Iba positive cells per FOV in […] cortex at 75 ppm administered as rodent chow starting from 1.5 months and measured after 5 months by immunolabeling based confocal microscopic analysis (reference value: 200 to 275); assay type: functional; settings: route po, time 3.5 months
T1 sequence (whole entry): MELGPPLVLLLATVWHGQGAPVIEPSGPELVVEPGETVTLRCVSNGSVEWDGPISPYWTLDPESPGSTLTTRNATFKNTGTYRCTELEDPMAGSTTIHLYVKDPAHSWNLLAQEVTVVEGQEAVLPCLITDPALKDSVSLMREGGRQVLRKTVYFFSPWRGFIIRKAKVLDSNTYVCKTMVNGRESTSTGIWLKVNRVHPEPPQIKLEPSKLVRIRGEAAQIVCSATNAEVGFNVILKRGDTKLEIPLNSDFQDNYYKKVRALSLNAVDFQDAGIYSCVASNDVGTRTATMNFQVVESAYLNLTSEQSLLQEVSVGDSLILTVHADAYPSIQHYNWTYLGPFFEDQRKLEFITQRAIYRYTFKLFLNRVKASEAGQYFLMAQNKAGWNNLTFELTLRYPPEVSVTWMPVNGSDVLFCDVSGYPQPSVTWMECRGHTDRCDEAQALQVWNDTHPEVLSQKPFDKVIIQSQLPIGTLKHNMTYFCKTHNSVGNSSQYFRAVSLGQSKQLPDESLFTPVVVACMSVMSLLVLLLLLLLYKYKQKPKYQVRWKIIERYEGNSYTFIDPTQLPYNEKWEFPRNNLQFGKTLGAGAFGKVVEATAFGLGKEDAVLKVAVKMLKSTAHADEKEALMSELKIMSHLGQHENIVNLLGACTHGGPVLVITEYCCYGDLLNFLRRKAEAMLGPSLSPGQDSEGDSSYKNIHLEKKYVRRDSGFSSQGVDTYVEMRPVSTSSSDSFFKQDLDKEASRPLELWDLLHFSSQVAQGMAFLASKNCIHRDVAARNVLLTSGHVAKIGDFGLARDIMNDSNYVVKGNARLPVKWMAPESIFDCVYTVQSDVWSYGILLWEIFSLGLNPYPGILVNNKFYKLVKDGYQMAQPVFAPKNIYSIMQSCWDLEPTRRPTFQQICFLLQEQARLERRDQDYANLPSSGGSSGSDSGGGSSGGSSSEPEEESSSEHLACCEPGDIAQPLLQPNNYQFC

Ephrin type-A receptor 1 = Ephrin type-A receptor 1 (Homo sapiens, UniProt P21709); assay: Inhibition of EPHA1 (unknown origin)
Sequence of Ephrin type-A receptor 1 (P21709 whole entry): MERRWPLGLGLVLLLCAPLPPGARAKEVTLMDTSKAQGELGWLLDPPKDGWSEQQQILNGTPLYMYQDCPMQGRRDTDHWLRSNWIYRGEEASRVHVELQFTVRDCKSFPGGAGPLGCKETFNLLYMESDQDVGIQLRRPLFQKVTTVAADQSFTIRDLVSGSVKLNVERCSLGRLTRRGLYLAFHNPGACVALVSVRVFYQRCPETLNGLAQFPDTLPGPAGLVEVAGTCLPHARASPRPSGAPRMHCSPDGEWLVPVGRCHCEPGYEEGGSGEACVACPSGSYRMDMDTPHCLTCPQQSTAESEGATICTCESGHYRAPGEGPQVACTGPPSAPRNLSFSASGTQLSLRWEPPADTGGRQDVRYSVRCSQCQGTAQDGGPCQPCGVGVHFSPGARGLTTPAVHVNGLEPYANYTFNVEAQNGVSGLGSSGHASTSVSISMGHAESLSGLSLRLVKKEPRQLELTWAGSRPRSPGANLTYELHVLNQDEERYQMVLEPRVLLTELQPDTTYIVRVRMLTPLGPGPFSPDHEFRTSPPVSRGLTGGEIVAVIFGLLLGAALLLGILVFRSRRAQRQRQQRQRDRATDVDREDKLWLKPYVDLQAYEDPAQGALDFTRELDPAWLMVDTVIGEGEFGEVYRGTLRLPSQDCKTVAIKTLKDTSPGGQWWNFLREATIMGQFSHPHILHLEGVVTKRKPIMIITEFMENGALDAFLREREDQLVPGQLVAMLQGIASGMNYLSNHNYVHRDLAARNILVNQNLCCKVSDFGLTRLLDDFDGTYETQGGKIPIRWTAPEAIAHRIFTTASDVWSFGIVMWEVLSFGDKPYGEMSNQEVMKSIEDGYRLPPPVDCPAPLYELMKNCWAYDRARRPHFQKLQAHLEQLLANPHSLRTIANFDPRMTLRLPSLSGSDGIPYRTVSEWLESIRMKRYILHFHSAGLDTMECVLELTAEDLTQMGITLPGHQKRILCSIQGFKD

[3] = Toxicity in wildtype mouse assessed as number of entries to center zone at 1200 ppm administered as rodent chow for 10 to 24 weeks by Open field test (reference value: 19 to 63); settings: in vivo, po, time 10-24 weeks
[4] = biological target: Tyrosine-protein kinase SYK (Homo sapiens, UniProt P43405); assay: Inhibition of SYK (unknown origin)
[5] = Effect on Itgax gene expression in 5XFAD mouse thalamus at 1200 ppm administered as rodent chow starting from 1.5 months and measured after 7 months by RNA-Seq analysis (reference value: 1.842 to 2.823 RPKM); assay type: functional; settings: route po, time 5.5 months, 4015 h
Mus musculus [6] = assay: Effect on APP processing pathway in 5XFAD mouse assessed as C99 protein signal intensity in cortex at 1200 ppm administered as rodent starting from 1.5 months and measured after 7 months (reference value: 49.412 to 179.884 %); assay type: functional; settings: route po, time 5.5 months, 4015 h
[7] = Prevention of Dynll1 gene downregulation in 5XFAD mouse hippocampus assessed as percent change in Reads Per kilo base per Million mapped reads at 1200 ppm administered as rodent chow starting from 1.5 months and measured after 7 months by RNA-Seq analysis (reference value: 79.087 to 86.108 %); assay type: functional; settings: route po, time 5.5 months, 4015 h
[8] = biological target: T1, Macrophage colony-stimulating factor 1 receptor (Mus musculus); assay: In vivo inhibition of CSF1R in wildtype mouse assessed as number of Iba1 positive cells per FOV in thalamus cortex at 1200 ppm administered as rodent chow starting from 1.5 months to 4 months followed by compound removal and measured after 1 months by immunolabelling based confocal microscopic analysis (reference value: 232 to 320); assay type: functional; settings: route po, time 2.5 months
[9] = Prevention of Scn1b gene downregulation in 5XFAD mouse hippocampus assessed as percent change in Reads Per kilo base per Million mapped reads at 1200 ppm administered as rodent chow starting from 1.5 months and measured after 7 months by RNA-Seq analysis (reference value: 53.15 to 80.717 %); assay type: functional; settings: route po, time 5.5 months, 4015 h
SRSF protein kinase 1 = SRSF protein kinase 1 (Homo sapiens, UniProt Q96SB4); assay: Inhibition of SRPK1 (unknown origin)
Sequence of SRSF protein kinase 1 (Q96SB4 whole entry): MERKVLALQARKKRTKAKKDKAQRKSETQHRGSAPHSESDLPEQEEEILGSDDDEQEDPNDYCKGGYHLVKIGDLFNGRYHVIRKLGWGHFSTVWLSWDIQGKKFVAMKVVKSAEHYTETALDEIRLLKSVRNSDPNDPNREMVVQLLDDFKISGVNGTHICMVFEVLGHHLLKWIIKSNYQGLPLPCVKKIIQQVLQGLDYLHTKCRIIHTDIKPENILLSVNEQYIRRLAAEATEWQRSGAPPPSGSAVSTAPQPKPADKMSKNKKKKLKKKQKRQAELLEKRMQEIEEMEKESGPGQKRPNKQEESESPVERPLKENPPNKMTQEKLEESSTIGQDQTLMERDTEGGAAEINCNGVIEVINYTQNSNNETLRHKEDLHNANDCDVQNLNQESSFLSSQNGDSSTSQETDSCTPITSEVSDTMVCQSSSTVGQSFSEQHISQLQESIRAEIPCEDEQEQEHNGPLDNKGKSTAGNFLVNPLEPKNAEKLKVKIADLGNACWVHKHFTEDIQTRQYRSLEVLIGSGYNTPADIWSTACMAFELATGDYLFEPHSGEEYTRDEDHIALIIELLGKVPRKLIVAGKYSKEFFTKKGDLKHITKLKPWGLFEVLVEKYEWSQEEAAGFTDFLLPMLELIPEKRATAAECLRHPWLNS

[10] = biological target: Testis-specific serine/threonine-protein kinase 2 (Homo sapiens, UniProt Q96PF2); assay: Inhibition of STK22B (unknown origin)
Mus musculus [11] = assay: Antialzheimer activity in 5XFAD mouse assessed as number of entries to perimeter zone at 1200 ppm administered as rodent chow for 10 to 24 weeks by Open field test (reference value: 22 to 55); assay type: functional; settings: route po, time 10-24 weeks
[12] = biological target: Rho-associated protein kinase 1 (Homo sapiens, UniProt Q13464); assay: Inhibition of ROCK1 (unknown origin)
Sequence of Rho-associated protein kinase 1 (Q13464 whole entry): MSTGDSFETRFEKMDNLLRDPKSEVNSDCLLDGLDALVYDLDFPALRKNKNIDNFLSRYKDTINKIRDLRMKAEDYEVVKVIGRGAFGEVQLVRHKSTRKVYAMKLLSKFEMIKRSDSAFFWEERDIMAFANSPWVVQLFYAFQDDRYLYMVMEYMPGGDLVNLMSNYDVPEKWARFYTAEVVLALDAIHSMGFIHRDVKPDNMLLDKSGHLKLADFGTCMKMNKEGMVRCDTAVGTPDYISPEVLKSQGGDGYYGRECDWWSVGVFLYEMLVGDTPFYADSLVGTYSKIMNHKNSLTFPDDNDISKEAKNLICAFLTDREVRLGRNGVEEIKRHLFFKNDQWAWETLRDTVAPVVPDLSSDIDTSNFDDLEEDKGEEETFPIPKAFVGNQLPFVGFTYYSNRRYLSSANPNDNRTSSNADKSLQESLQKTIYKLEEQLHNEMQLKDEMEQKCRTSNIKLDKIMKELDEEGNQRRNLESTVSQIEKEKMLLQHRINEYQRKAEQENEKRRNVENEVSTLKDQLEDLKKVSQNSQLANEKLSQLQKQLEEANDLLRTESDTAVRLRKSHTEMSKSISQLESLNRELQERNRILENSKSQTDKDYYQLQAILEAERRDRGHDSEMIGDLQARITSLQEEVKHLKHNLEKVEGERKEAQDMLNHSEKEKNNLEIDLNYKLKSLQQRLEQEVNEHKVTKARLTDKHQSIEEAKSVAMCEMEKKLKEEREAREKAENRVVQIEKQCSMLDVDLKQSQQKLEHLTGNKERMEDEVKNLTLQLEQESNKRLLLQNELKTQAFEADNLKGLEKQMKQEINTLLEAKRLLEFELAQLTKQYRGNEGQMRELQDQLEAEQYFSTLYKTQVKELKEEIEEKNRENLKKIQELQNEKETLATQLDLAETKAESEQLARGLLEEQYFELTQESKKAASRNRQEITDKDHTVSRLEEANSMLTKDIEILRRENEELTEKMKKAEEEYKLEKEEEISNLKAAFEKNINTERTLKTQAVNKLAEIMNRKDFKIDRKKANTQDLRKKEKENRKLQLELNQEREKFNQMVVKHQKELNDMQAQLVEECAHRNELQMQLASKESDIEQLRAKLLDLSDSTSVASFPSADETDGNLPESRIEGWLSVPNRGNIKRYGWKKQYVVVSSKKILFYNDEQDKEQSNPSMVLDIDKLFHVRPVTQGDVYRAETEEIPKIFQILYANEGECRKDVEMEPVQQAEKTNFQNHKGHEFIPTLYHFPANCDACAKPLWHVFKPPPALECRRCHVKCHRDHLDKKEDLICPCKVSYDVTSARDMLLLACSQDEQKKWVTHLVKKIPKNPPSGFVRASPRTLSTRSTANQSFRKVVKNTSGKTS

[13] = biological target: Inhibitor of nuclear factor kappa-B kinase subunit alpha (Homo sapiens, UniProt O15111); assay: Inhibition of CHUK (unknown origin)
Sequence of Inhibitor of nuclear factor kappa-B kinase subunit alpha (O15111 whole entry): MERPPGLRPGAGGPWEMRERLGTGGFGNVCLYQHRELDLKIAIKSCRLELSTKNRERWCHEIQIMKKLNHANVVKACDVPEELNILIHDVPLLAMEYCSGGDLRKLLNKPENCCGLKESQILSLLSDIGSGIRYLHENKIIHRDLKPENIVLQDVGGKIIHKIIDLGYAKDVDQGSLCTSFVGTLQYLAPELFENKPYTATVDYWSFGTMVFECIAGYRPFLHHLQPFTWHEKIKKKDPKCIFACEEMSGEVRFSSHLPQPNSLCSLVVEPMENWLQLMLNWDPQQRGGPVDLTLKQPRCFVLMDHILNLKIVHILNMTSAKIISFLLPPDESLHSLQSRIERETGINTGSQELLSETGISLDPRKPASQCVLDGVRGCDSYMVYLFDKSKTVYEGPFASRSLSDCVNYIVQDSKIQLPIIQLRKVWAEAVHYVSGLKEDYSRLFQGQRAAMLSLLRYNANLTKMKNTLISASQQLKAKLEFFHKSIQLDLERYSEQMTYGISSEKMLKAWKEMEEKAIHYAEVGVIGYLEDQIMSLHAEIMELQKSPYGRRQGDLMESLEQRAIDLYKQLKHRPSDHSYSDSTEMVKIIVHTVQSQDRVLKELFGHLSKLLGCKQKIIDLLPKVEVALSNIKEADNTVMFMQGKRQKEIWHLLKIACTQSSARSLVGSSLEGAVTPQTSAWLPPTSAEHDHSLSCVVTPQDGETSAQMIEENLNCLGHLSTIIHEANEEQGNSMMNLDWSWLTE

[14] = biological target: Protein kinase C eta type (Homo sapiens, UniProt P24723); assay: Inhibition of PRKCH (unknown origin)
Sequence of Protein kinase C eta type (P24723 whole entry): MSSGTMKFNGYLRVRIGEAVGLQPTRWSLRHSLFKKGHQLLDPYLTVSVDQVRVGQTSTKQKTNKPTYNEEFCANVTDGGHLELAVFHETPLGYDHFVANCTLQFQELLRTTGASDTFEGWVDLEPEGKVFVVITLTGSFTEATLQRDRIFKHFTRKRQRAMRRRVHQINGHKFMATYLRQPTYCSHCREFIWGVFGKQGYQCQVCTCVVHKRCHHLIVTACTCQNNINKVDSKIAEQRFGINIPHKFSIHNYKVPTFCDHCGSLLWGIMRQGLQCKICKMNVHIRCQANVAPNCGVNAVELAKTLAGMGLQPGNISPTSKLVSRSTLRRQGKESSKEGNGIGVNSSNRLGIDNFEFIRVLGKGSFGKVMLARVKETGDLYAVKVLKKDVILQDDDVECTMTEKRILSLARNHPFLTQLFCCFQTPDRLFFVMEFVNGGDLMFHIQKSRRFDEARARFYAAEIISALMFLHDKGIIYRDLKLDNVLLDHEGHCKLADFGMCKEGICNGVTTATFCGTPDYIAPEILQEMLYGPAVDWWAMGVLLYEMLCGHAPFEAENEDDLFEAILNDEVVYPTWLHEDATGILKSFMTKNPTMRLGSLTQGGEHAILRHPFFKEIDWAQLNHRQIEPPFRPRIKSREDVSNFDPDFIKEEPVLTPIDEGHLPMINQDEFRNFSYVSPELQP

[15] = Effect on Nrg3 gene expression in wildtype mouse hippocampus assessed as percent change in Reads Per kilo base per Million mapped reads at 1200 ppm administered as rodent chow starting from 1.5 months and measured after 7 months by RNA-Seq analysis (reference value: 84.058 to 111.732 %); assay type: functional; settings: route po, time 5.5 months, 4015 h
[16] = Effect on Ctsz gene expression in 5XFAD mouse thalamus at 1200 ppm administered as rodent chow starting from 1.5 months and measured after 7 months by RNA-Seq analysis (reference value: 23.715 to 34.765 RPKM); assay type: functional; settings: route po, time 5.5 months, 4015 h
[17] = Effect on ccl6 gene expression in wild type mouse thalamus at 1200 ppm administered as rodent chow starting from 1.5 months and measured after 7 months by RNA-Seq analysis (reference value: 0.647 to 1.238 RPKM); assay type: functional; settings: route po, time 5.5 months, 4015 h
[18] = Effect on Csf1r RPKM gene expression in 5XFAD mouse cortex at 1200 ppm administered as rodent chow starting from 1.5 months and measured after 7 months by RNA-Seq analysis (reference value: 26.750 to 37.128 RPKM); assay type: functional; settings: route po, time 5.5 months, 4015 h
Rhodopsin kinase GRK7 = Rhodopsin kinase GRK7 (Homo sapiens, UniProt Q8WTQ7); assay: Inhibition of GRK7 (unknown origin)
Sequence of Rhodopsin kinase GRK7 (Q8WTQ7 whole entry): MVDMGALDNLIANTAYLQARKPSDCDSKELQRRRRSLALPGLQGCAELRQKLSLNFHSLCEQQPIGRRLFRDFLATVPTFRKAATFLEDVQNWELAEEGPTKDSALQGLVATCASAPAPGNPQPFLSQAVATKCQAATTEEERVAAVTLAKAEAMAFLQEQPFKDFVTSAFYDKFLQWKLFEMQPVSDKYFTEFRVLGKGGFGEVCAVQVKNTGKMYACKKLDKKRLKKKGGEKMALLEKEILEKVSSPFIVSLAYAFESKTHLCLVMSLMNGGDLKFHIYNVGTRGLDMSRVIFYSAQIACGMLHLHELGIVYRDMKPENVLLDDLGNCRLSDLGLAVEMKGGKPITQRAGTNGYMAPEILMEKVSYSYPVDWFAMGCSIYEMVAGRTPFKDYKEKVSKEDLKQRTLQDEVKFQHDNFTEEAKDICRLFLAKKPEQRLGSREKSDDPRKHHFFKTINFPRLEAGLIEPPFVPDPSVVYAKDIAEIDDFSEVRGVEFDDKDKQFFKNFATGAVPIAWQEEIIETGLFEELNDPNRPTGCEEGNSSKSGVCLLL

**Q.** With `FC(F)(F)c1ccc(CNc2ccc(Cc3c[nH]c4ncc(Cl)cc34)cn2)cn1` [PEXIDARTINIB] as the compound, how does the Activity (Mus musculus [1]) read?
**A.** The Activity was 628.64 um3.

**Q.** And the Activity [2]?
**A.** Its Activity is 162.

**Q.** For `COc1ncc(F)cc1CNc1ccc(Cc2c[nH]c3ncc(C)cc23)c(F)n1` [PLX-5622], which IC50 (Ephrin type-A receptor 1) is on record?
**A.** The IC50 was over 1 µM.

**Q.** What about the Activity [3] of the same compound?
**A.** The Activity was 14.

**Q.** And the IC50 [4]?
**A.** Its IC50 is over 1 µM.

**Q.** And the Activity [5]?
**A.** The Activity was 0.043 RPKM.

**Q.** And the Activity (Mus musculus [6])?
**A.** The Activity was 75.956%.

**Q.** What about the Activity [7] of the same compound?
**A.** Its Activity is 96.141%.

**Q.** And the Activity [8]?
**A.** The Activity was 270.

**Q.** And the Activity [9]?
**A.** Its Activity is 84.37%.

**Q.** What about the IC50 (SRSF protein kinase 1) of the same compound?
**A.** The IC50 was over 1 µM.

**Q.** And the IC50 [10]?
**A.** The IC50 was over 1 µM.

**Q.** What about the Activity (Mus musculus [11]) of the same compound?
**A.** The Activity was 7.

**Q.** What about the IC50 [12] of the same compound?
**A.** The IC50 was over 1 µM.

**Q.** And the IC50 [13]?
**A.** The IC50 was over 1 µM.

**Q.** And the IC50 [14]?
**A.** Its IC50 is over 1 µM.

**Q.** And the Activity [15]?
**A.** The Activity was 59.872%.

**Q.** What about the Activity [16] of the same compound?
**A.** Its Activity is 13.618 RPKM.

**Q.** What about the Activity [17] of the same compound?
**A.** Its Activity is 0 RPKM.

**Q.** And the Activity [18]?
**A.** Its Activity is 0.984 RPKM.

**Q.** What about the IC50 (Rhodopsin kinase GRK7) of the same compound?
**A.** The IC50 was over 1 µM.
